# Data reported in PubChem BioAssay.
# The source made the active and inactive calls. Rule as the data show it, unless noted: active = inhibition above about 30%; inactive = the rest.
# Legend:
# [1] = reduced viability of SK-BR-3 breast cancer cells – cell-based, 24 h, human, pilot screen (AID 572;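 active = viability at or below 10% of carrier control in both of two separate runs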;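 also: compound exposure lasted between 18 and 24 h rather than exactly 24 h; 100% = carrier-treated control wells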); conditions: SK-BR-3 viability, CellTiter-Glo luminescence, at 10 µM, stronger effect = lower value
# [2] = HUVEC growth inhibition – cell-based, human, primary screen (AID 575;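 active = viability at or below 30% in both replicate assays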;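 also: 100% = median of untreated cell wells with 0.1% DMSO on each plate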); conditions: HUVEC proliferation, CellTiter-Glo luminescence, 72 h; at 10 µM; stronger effect = lower value
# Method in brief: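 Assay system: Primary human umbilical vein endothelial cells | Quantity: 1250 cells per well | Medium: Supplemented EBM, 2% fetal bovine serum | Detection: CellTiter-Glo luminescence measuring cellular ATP | Read-out: % viability vs DMSO wells | Plate: Collagen-coated 384-well format | Times: 72 h exposure, 37 °C, 5% CO2, 30 min RT equilibration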
# [3] = H69AR cell proliferation blockers – human, duplicate replicates, primary screen (AID 580;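 active = viability at or under a set limit in both replicates, limit being median viability minus 3 SD, cut at about 48% in these data, passing the limit was not always enough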;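 also: 100% = mean luminescence of untreated wells and 0% = no signal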); conditions: H69AR lung tumor cells viability, ATP luminescence, 72 h; at 10 µM; stronger effect = lower value
# [4] = MRP1 drug-resistance reversers in H69AR cells – cell-based, doxorubicin co-treatment, pilot screen (AID 601;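 active = viability loss from added drug above about 55%, and viability with drug at most 40%, in both replicates, limit read from the data, passing the limit was not always enough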); conditions: CellTiter-Glo, 72 h, at 10 µM; for differential viability (reversal): stronger effect = higher value
# [5] = yeast transport mutant growth inhibition pilot in 384-well plates, post-Golgi transport modulator project (AID 636; in the data active = inhibition above about 31%); conditions: absorbance 615 nm, about 18 h, stronger effect = higher value
# [6] = growth suppression of yeast trafficking mutant, preliminary HTS, modulators of trafficking downstream of Golgi apparatus project, 1536-format plate, OD 615 nm (AID 637); conditions: yeast transport mutant growth, absorbance 615 nm, 18 h; stronger effect = higher value
# [7] = H69AR cells + 2 uM doxorubicin, measured here: viability with 2 uM doxorubicin, stronger effect = lower value
# [8] = H69AR cells, compound alone cytotoxicity
SMILES,viability [1],viability [2],viability [3],differential viability (reversal) ([4]; H69AR cells + 2 uM doxorubicin),"viability [4, 7] [%]","viability [4, 8] [%]",inhibition [5],inhibition [6]
Cc1ccc2c(C(=O)CN3CCSCC3)c(C)[nH]c2c1,120% (inactive),91.8% (inactive),74.2% (inactive),-0.745% (inactive),75,74.2,-3.07% (inactive),-3.82% (inactive)
Cc1nccn1CCCN1C(=O)OC2(CCCCC2)C1(C)O (centres undefined),90% (inactive),88.1% (inactive),98.5% (inactive),-3.27% (inactive),102,98.5,-7.53% (inactive),-1.29% (inactive)
O=C(c1nn2cccnc2c1Cl)N1CCN(c2ccccc2)CC1,66% (inactive),102% (inactive),108% (inactive),10.1% (inactive),97.8,108,-6.99% (inactive),3.82% (inactive)
CNC(=O)Oc1ccc2c(c1)[C@]1(C)CCN(C)[C@@H]1N2C,112% (inactive),104% (inactive),93.9% (inactive),-7% (inactive),101,93.9,-3.12% (inactive),2% (inactive)
O=P(CCNCc1ccco1)(c1ccccc1)c1ccccc1,110% (inactive),97.8% (inactive),97.4% (inactive),2.59% (inactive),94.8,97.4,-5.6% (inactive),-4.18% (inactive)
CCOc1cc(C(=O)N(C)Cc2cc3ccccc3[nH]c2=O)cc(OCC)c1OCC,92% (inactive),107% (inactive),98.6% (inactive),2.04% (inactive),96.6,98.6,-7.43% (inactive),-4.18% (inactive)
CCOC(=O)C1(c2ccccc2)NC(c2ccc(N(C)C)cc2)C2C(=O)N(C)C(=O)C21 (centres undefined),82% (inactive),104% (inactive),94.4% (inactive),29.2% (inactive),65.2,94.4,-8.11% (inactive),-6.73% (inactive)
O=C(CSc1ccccc1C(=O)NCCCN1CCCC1=O)NCc1ccco1,108% (inactive),102% (inactive),82.3% (inactive),2.32% (inactive),80,82.3,-3.6% (inactive),6% (inactive)
Cc1cc(=O)n(CCO)c(O)c1C#N,81.5% (inactive),107% (inactive),95.1% (inactive),-5.74% (inactive),101,95.1,-3.95% (inactive),22.8% (inactive)
COc1ccccc1N1CCN(C(=O)CSc2nc3ncnc(N)c3[nH]2)CC1,110% (inactive),96.6% (inactive),92.8% (inactive),3.56% (inactive),89.3,92.8,-4.29% (inactive),-1.31% (inactive)
COc1cccc(NC(=O)CC2SC(=Nc3ccccc3)NC2=O)c1 (centres undefined),70% (inactive),106% (inactive),92% (inactive),-6.89% (inactive),98.9,92,-6.35% (inactive),-1.27% (inactive)
Cc1ccc(-c2ccc(=O)n(CC(=O)NCCCN3CCCCC3C)n2)cc1 (centres undefined),97% (inactive),99% (inactive),91.9% (inactive),-3.54% (inactive),95.4,91.9,-0.39% (inactive),-6.56% (inactive)
CCCc1cc(=O)[nH]c(SCc2ccccc2)n1,101% (inactive),106% (inactive),90.4% (inactive),8.54% (inactive),81.9,90.4,1.04% (inactive),-2.46% (inactive)
O=C(Nc1ccc(Cl)cc1C(=O)O)c1ccc2c(c1)C(=O)N(Cc1ccco1)C2=O,72% (inactive),86.6% (inactive),93.3% (inactive),8.62% (inactive),84.7,93.3,-8.49% (inactive),0.48% (inactive)
CC(C)OC(=O)c1cccc(C(=O)O)n1,110% (inactive),91% (inactive),96% (inactive),1.99% (inactive),94.1,96,-1.69% (inactive),-5.57% (inactive)
COc1cccc(-c2nnc(SCC(N)=O)n2-c2ccc(Cl)cc2)c1,114% (inactive),103% (inactive),97.1% (inactive),4.49% (inactive),92.6,97.1,0% (inactive),-4.19% (inactive)
Cc1csc(SCCn2c(N3CCCC3)nc3c2c(=O)[nH]c(=O)n3C)n1,94% (inactive),105% (inactive),100% (inactive),-4.86% (inactive),105,100,-1.49% (inactive),-2.55% (inactive)
COc1ccc(-c2nsc(SCC(=O)Nc3cc(C)on3)n2)cc1,79% (inactive),79.4% (inactive),84.8% (inactive),-5.36% (inactive),90.2,84.8,-5.07% (inactive),3.09% (inactive)
